Activity calls are given as the source filed them. No cut-off for these calls is given here.
Legend:
[1] = target: T1, Endoplasmic reticulum aminopeptidase 2 (Homo sapiens, UniProt Q6P179); assay: Inhibition of recombinant ERAP2 (unknown origin) expressed in baculovirus-infected Hi5 insect cells assessed as L-Arginyl-7-amido-4-methyl coumarin hydrolysis to 7-amido-4-methyl coumarin at 50 to 100 uM after 5 to 10 mins by fluorescence assay relative to control
Method in brief: (§1)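 ERAP2 was made as a recombinant protein in baculovirus-infected Hi5 insect cells and purified by affinity chromatography. Activity was monitored fluorogenically as the rate of R-AMC hydrolysis. Inhibitor was titrated, and inhibition was also examined at 50 μM and across 50–100 μM.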

[2] = target: T1, Endoplasmic reticulum aminopeptidase 2; assay: Inhibition of recombinant ERAP2 (unknown origin) expressed in baculovirus-infected Hi5 insect cells assessed as L-Arginyl-7-amido-4-methyl coumarin hydrolysis to 7-amido-4-methyl coumarin after 5 to 10 mins by fluorescence assay
[3] = target: T1, Endoplasmic reticulum aminopeptidase 2; assay: Inhibition of recombinant ERAP2 (unknown origin) expressed in baculovirus-infected Hi5 insect cells assessed as L-Arginyl-7-amido-4-methyl coumarin hydrolysis to 7-amido-4-methyl coumarin at 50 uM after 5 to 10 mins by fluorescence assay; method in brief: as §1
[4] = target: Endoplasmic reticulum aminopeptidase 1 (Homo sapiens) (UniProt Q9NZ08); assay: Inhibition of recombinant ERAP1 (unknown origin) expressed in baculovirus-infected Hi5 insect cells assessed as L-Leucine-7-amido-4-methyl coumarin hydrolysis to 7-amido-4-methyl coumarin at 50 uM after 5 to 10 mins by fluorescence assay
Chain of Endoplasmic reticulum aminopeptidase 1 (Homo sapiens) (Q9NZ08 whole entry): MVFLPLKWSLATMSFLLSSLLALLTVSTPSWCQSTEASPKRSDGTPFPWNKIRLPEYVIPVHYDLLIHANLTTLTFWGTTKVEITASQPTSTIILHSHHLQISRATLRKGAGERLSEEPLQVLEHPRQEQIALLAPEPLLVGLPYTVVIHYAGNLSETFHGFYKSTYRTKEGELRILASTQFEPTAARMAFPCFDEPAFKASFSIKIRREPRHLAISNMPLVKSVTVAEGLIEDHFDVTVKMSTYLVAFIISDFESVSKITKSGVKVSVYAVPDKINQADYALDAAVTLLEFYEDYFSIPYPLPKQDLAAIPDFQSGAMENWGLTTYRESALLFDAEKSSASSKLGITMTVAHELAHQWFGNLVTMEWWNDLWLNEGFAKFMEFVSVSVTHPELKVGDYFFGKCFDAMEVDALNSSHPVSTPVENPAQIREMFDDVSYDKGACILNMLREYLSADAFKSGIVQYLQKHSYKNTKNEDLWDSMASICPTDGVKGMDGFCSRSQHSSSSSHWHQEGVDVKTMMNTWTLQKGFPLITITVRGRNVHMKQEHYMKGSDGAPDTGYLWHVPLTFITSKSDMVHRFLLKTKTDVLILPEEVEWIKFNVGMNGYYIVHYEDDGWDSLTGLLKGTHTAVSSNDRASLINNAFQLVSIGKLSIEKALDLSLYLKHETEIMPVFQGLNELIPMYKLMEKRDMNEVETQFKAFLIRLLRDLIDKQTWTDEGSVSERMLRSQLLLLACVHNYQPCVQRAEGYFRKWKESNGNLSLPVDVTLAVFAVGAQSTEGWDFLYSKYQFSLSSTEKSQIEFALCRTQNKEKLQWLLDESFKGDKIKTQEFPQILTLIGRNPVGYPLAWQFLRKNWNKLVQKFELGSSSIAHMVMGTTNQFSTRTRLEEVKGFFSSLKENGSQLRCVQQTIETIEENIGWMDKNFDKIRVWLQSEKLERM
Method in brief: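 ERAP1 was made as a recombinant protein in Hi5 insect cells infected with recombinant baculovirus and affinity-purified to homogeneity. Activity was followed as the kinetics of hydrolysis of the fluorogenic substrate L-AMC. Inhibitor was titrated at increasing amounts, and single-point inhibition was checked at 50 μM.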

[5] = target: T2, Leucyl-cystinyl aminopeptidase (Homo sapiens, UniProt Q9UIQ6); assay: Inhibition of human recombinant IRAP expressed in HeLa cells assessed as L-Leucine-7-amido-4-methyl coumarin hydrolysis to 7-amido-4-methyl coumarin at 50 to 100 uM after 5 to 10 mins by fluorescence assay relative to control; format: cell-based
T2 sequence (Q9UIQ6 whole entry): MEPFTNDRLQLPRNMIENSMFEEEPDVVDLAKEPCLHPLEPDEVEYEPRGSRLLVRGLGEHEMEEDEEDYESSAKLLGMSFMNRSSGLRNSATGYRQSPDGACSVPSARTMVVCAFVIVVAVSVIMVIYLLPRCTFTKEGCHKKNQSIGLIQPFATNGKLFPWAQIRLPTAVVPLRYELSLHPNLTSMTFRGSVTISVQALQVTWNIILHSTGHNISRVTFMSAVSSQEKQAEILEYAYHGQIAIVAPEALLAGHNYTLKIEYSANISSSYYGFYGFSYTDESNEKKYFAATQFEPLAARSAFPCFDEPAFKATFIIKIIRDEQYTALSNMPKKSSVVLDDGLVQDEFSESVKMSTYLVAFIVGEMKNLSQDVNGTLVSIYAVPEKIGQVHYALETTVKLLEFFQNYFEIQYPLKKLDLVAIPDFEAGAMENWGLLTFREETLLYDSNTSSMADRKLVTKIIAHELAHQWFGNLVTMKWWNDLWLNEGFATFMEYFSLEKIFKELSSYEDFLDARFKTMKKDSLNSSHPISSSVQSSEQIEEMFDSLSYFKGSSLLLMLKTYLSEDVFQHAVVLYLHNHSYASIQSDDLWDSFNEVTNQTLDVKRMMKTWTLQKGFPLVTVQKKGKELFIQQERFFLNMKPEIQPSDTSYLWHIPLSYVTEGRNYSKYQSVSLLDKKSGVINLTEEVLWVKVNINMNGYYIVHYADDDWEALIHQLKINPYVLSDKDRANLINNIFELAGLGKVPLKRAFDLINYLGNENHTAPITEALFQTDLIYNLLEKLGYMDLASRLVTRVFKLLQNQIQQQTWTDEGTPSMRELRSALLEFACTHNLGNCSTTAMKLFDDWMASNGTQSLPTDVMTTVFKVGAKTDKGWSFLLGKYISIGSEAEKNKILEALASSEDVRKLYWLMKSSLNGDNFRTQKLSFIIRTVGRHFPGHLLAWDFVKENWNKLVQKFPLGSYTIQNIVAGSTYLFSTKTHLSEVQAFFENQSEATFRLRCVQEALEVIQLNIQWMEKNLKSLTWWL

[6] = target: T2, Leucyl-cystinyl aminopeptidase; assay: Inhibition of human recombinant IRAP expressed in HeLa cells assessed as L-Leucine-7-amido-4-methyl coumarin hydrolysis to 7-amido-4-methyl coumarin after 5 to 10 mins by fluorescence assay; format: cell-based

T1 sequence (Q6P179 whole entry): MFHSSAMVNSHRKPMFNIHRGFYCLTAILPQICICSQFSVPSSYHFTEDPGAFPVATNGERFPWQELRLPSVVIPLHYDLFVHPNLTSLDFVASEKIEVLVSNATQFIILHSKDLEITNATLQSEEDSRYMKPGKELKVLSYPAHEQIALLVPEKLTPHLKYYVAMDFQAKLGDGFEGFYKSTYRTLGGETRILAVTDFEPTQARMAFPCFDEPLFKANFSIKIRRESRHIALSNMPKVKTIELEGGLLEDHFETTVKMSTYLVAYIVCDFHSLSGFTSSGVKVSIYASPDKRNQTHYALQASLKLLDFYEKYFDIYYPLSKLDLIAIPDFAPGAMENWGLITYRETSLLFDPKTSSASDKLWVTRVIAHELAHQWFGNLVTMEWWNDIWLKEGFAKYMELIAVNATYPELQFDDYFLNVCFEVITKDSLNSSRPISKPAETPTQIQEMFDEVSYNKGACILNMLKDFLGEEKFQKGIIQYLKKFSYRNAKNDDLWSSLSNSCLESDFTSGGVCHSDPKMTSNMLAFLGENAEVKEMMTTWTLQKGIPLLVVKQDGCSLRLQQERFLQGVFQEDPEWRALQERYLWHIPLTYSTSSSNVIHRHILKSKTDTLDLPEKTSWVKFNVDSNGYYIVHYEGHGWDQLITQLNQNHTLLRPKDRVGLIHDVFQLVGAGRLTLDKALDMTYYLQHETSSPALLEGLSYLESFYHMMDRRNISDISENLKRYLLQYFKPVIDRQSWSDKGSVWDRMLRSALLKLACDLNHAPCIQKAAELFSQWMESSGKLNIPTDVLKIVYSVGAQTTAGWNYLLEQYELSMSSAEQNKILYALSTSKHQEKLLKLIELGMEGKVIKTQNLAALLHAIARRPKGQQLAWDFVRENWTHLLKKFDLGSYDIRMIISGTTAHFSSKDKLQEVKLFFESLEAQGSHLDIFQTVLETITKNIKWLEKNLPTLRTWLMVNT

Row | SMILES | inhibition [1] [%] | IC50 [2] [µM] | inhibition [3] | inhibition [4] | inhibition [5] [%] | IC50 [6] [µM]
1 | COC(=O)[C@H](Cc1ccc(O)cc1)NC(=O)c1ccc(N)c(NC(=O)[C@@H](N)CCc2ccccc2)c1 | < 20 | > 100 | – | – | – | –
2 | COC(=O)[C@@H](NC(=O)c1ccc(N)c(NC(=O)[C@@H](N)CCc2ccccc2)c1)[C@@H](C)O | – | – | inactive | inactive | – | –
3 | COC(=O)c1ccc(N)c(NC(=O)[C@@H](N)CCc2ccccc2)c1 | < 20 | > 100 | – | inactive | – | –
4 | COC(=O)[C@H](CCCNC(=N)N)NC(=O)c1ccc(N)c(NC(=O)[C@@H](N)CCc2ccccc2)c1 | – | – | inactive | inactive | – | –
5 | Nc1ccc(C(=O)O)cc1NC(=O)[C@@H](N)CCc1ccccc1 | < 20 | > 100 | – | inactive | < 20 | > 100
6 | CC(C)[C@H](NC(=O)c1ccc(N)c(NC(=O)[C@@H](N)CCc2ccccc2)c1)C(=O)O | – | – | inactive | inactive | < 20 | > 100
7 | Nc1ccc(C(=O)N[C@@H](Cc2c[nH]c3ccccc23)C(=O)OCc2ccccc2)cc1NC(=O)[C@@H](N)CCc1ccccc1 | – | – | – | inactive | – | –
8 | COC(=O)[C@H](C)NC(=O)c1ccc(N)c(NC(=O)[C@@H](N)CCc2ccccc2)c1 | – | – | inactive | inactive | – | –

Reference: ChEMBL document CHEMBL2417496, “Novel selective inhibitors of aminopeptidases that generate antigenic peptides” (Bioorg Med Chem Lett, 2013)
